As a reminder, the IC50 is the concentration that gives 50% inhibition.

The target in series [1] is T1, Polyunsaturated fatty acid 5-lipoxygenase (Homo sapiens) (UniProt P09917).
T1 sequence (whole entry): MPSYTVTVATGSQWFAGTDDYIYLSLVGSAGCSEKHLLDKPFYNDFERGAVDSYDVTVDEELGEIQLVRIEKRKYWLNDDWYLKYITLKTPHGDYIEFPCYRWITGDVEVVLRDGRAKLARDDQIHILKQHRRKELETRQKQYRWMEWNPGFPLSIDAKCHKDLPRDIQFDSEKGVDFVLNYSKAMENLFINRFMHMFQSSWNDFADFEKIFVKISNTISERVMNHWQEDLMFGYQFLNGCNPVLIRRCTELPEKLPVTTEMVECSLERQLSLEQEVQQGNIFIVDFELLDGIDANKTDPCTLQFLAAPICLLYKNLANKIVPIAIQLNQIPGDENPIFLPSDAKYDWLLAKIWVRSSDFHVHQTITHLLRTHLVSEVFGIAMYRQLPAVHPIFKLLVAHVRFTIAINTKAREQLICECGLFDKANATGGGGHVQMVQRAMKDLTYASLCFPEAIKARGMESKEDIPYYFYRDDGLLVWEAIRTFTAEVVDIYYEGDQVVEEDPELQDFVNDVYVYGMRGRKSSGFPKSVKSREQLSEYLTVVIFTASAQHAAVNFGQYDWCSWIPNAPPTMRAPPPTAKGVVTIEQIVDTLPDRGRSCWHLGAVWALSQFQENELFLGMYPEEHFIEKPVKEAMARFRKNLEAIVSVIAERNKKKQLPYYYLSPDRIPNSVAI
In words: Inhibition of human recombinant 5-LOX assessed as reduction in leukotriene B4 production at 20 uM pre-incubated for 10 mins before arachidonic acid addition and measured after 10 mins by ELISA. In short, it runs like this:
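Human recombinant 5-LOX, 1 unit/reaction, in PBS pH 7.4 containing 1 mM Na2EDTA and 200 μM ATP. Test compound in DMSO incubated 10 min at 4 °C. Reaction started with CaCl2 and arachidonic acid, 10 min at 37 °C, stopped with formic acid. LTB4 measured by ELISA (A405). […] Screening at 20 μM; ≥3 experiments, duplicate wells.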
In general terms: ELISA stands for enzyme-linked immunosorbent assay.

Series [2] concerns the target T2, Polyunsaturated fatty acid 5-lipoxygenase (Homo sapiens, UniProt P09917).
T2 sequence (P09917 whole entry): T1 sequence (whole entry)
The experiment in a line: Inhibition of human recombinant 5-LOX assessed as reduction in leukotriene B4 production pre-incubated for 10 mins before arachidonic acid addition and measured after 10 mins by ELISA. In short, it runs like this:
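Human recombinant 5-LOX, 1 unit/reaction, in PBS pH 7.4 containing 1 mM Na2EDTA and 200 μM ATP. Test compound in DMSO incubated 10 min at 4 °C. Reaction started with CaCl2 and arachidonic acid, 10 min at 37 °C, stopped with formic acid. LTB4 measured by ELISA (A405). Screening at 20 μM; ≥3 experiments, duplicate wells.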

The subject of series [3] is THP-1. The experiment in a line: Inhibition of LPS-induced increase in CXCL1 protein expression in LPS-stimulated human THP1 cells at 2 uM by proteomic analysis relative to untreated control. Format: functional, cell-based. The method, boiled down: (§1)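 THP-1 monocytes in RPMI 1640 with 10% FBS and 2 mM L-glutamine, differentiated to macrophages with phorbol myristate acetate, then 24 h serum-free. Pretreatment 1 h with compound in DMSO (2 μM final) or DMSO alone, then LPS (E. coli 0111:B4, 1.0 μg/mL) for 24 h. Filter-aided trypsin digestion, iTRAQ 4-plex labelling, LC-MS/MS. Five biological replicates pooled per group.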

Series [4] has as its system THP-1. In words: Increase in COX2 protein expression in LPS-stimulated human THP1 cells at 2 uM by proteomic analysis relative to untreated control. Format: functional. The method, boiled down: as §1
Series [5] deals with THP-1. The experiment in a line: Inhibition of LPS-induced decrease in VIP2 protein expression in LPS-stimulated human THP1 cells at 2 uM by proteomic analysis relative to untreated control. Format: functional, cell-based. The method, boiled down:
as §1

Series [6] has as its system THP-1. The experiment in a line: Increase in RNF207 protein expression in human THP1 cells at 2 uM by proteomic analysis relative to untreated control. Format: ADME, cell-based. Particulars: read-out: FC. In short, it runs like this:
as §1

For series [7], the system named is THP-1. The experiment in a line: Inhibition of LPS-induced increase in IL1 protein expression in LPS-stimulated human THP1 cells at 2 uM by proteomic analysis relative to untreated control. Format: functional, cell-based. In short, it runs like this: as §1
Series [8] relates to THP-1. The experiment in a line: Inhibition of LPS-induced increase in TNFalpha protein expression in LPS-stimulated human THP1 cells at 2 uM by proteomic analysis relative to untreated control. Format: functional, cell-based. The method, boiled down:
as §1

Series [9] addresses T3, Prostaglandin G/H synthase 2 (Homo sapiens, UniProt P35354).
T3 sequence (P35354 whole entry): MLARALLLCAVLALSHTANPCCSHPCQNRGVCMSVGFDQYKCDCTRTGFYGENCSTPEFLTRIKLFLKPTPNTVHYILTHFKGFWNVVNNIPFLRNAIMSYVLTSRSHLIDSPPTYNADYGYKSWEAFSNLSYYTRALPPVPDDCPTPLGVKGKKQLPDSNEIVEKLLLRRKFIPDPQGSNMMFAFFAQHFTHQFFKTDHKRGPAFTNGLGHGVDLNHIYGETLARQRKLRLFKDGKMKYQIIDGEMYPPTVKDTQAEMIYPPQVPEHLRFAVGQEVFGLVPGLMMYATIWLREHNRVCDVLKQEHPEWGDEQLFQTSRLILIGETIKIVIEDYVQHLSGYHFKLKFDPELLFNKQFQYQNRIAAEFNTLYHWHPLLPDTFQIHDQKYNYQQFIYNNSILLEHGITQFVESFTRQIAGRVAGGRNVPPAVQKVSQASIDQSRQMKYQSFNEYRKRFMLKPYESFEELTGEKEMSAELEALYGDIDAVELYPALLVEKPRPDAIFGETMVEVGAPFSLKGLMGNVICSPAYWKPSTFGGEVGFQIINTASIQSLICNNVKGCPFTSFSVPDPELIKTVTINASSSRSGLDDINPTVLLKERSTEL
The experiment in a line: Inhibition of human recombinant COX2 assessed as reduction in PGE2 formation pre-incubated for 5 mins before arachidonic acid addition and measured after 20 mins by ELISA.

Series [10] deals with T4, Prostaglandin G/H synthase 2 (Homo sapiens) (UniProt P35354).
T4 sequence (whole entry): T3 sequence (P35354 whole entry)
The experiment in a line: Inhibition of human recombinant COX2 assessed as reduction in PGE2 formation at 20 uM pre-incubated for 5 mins before arachidonic acid addition and measured after 20 mins by ELISA. In short, it runs like this: (§2)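 COX-1 from ram seminal vesicles (1 unit) or human recombinant COX-2 (0.5 unit) in 100 mM Tris pH 8.0 with 5 μM hematin, 18 mM L-epinephrine and 50 μM Na2EDTA. Compound in DMSO preincubated 5 min at room temperature. Arachidonic acid added, 20 min at 37 °C, stopped with formic acid. PGE2 by ELISA (A405).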

Series [11] concerns THP-1. The experiment in a line: Increase in COX2 protein expression in human THP1 cells at 2 uM by proteomic analysis relative to untreated control. Format: ADME, cell-based. The conditions noted are these: thp-1, 2 µM. The method, boiled down:
as §1

The subject of series [12] is THP-1. The experiment in a line: Inhibition of LPS-induced increase in CCL5 protein expression in LPS-stimulated human THP1 cells at 2 uM by proteomic analysis relative to untreated control. Format: functional, cell-based. In short, it runs like this:
as §1

Series [13] concerns THP-1. In words: Increase in TX1B3 protein expression in human THP1 cells at 2 uM by proteomic analysis relative to untreated control. Format: ADME, cell-based. Particulars: read-out: FC. In short, it runs like this: as §1
Series [14] concerns THP-1. The experiment in a line: Inhibition of LPS-induced increase in CCL1 protein expression in LPS-stimulated human THP1 cells at 2 uM by proteomic analysis relative to untreated control. Format: functional, cell-based. In short, it runs like this:
as §1

Series [15] addresses T5, Prostaglandin G/H synthase 1 (Ovis aries, UniProt P05979).
T5 sequence (P05979 whole entry): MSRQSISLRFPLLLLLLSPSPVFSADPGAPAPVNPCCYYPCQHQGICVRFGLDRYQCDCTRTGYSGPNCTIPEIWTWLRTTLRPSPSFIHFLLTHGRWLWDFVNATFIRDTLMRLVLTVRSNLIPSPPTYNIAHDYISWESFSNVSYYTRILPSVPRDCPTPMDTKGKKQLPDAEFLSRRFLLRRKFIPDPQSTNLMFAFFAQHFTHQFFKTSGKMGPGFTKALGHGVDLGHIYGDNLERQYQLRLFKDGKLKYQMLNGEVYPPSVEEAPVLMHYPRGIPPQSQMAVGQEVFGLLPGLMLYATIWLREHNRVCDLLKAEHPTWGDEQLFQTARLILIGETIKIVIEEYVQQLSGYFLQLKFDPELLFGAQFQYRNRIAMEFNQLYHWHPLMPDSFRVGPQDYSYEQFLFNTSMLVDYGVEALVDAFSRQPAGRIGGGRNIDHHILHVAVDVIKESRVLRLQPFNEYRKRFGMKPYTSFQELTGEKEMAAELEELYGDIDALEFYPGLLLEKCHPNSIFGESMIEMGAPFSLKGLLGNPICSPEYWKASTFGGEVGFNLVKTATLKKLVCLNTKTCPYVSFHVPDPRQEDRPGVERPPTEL
In words: Inhibition of ram seminal vesicle COX1 assessed as reduction in PGE2 formation pre-incubated for 5 mins before arachidonic acid addition and measured after 20 mins by ELISA. In short, it runs like this: as §2

A short description of series [16]: Selectivity index, ratio of IC50 for ram seminal vesicle COX1 to IC50 for human recombinant COX2.
Series [17] deals with T1, Polyunsaturated fatty acid 5-lipoxygenase (Homo sapiens). The experiment in a line: Potency index, ratio of IC50 for zileuton to IC50 for test compound fior inhibition of human recombinant 5-LOX assessed as reduction in leukotriene B4 production pre-incubated for 10 mins before arachidonic acid addition and measured after 10 mins by ELISA.

Calls of active or inactive are those of the source. The calls are words filed in the database; no cut-off is given here.

Consider `CC(C)=CCCC1(C)C=Cc2c(cc3c(c2O)C(=O)C[C@@H](c2cc(O)cc(O)c2)O3)O1` (some centres not stated), for which, in [1], the inhibition result was “Active”. Also, in series [2], the concentration for half-maximal inhibition (IC50) turned out to be 0.35 µM.
With `CC(C)=CCC/C(C)=C/Cc1c(O)cc2c(c1O)C(=O)C[C@@H](c1ccc(O)c(O)c1)O2` [NYMPHAEOL A], the inhibition result (in [1]; in the series with THP-1 [3]; with THP-1 [5]; with THP-1 [7]; with THP-1 [8]; in series [10]) was “Active” throughout. For the same compound, the inhibition result in the series with THP-1 [12] and in the series with THP-1 [14] was “Active” throughout. Further, the “fold change (FC)” value in the series with THP-1 [4] is reported as 1.55. Moreover, the figures for the IC50 in [2], in series [9] and in [15] were 0.05 µM, 4.2 µM and 1.8 µM, respectively. In addition, the values for the fold induction at 2 µM with THP-1 [6] and in the series on THP-1 [13] were 2.09 and 1.88, respectively. Also, in the series on THP-1 [11], the Activity entry is listed as “Non-Toxic”.
With `COc1cc([C@@H]2CC(=O)c3c(cc(O)c(C/C=C(\C)CCC=C(C)C)c3O)O2)cc(OC)c1O`, the inhibition result in series [1] was “Active”. In addition, the IC50 in [2] is 0.38 µM.
Consider `CC(C)=CCC/C(C)=C/Cc1c(O)cc2c(c1O)C(=O)C[C@@H](c1ccc(O)cc1)O2` [BONANNIONE A], for which the Ratio IC50 in series [16] came out at 0.62. Further, the 50% inhibitory concentration (IC50) came out at 6 µM in series [9] and 3.7 µM in series [15]. The inhibition entry in series [10] is “Active”.
The like results for `COc1cc([C@@H]2CC(=O)c3c(cc(O)c(C/C=C(\C)CCC=C(C)C)c3O)O2)cc(O)c1OC` were, in that order, 0.66, 6.4 µM, 4.2 µM and “Active”.
The corresponding values for `COc1cc([C@@H]2CC(=O)c3c(cc4c(c3O)C=CC(C)(CCC=C(C)C)O4)O2)ccc1O` (some centres not stated) are 2.8, 9.5 µM, 26.3 µM and “Active”.
As for `COc1cc([C@@H]2CC(=O)c3c(cc(O)c(C/C=C(\C)CCC=C(C)C)c3O)O2)cc(O)c1O`, the inhibition result in series [1] and in series [10] was “Active” throughout. The Ratio IC50 worked out at 10 in series [17] and 0.31 in series [16]. In addition, the concentration for half-maximal inhibition (IC50) in series [2] turned out to be 0.06 µM; in series [9], 10.6 µM; in series [15], 3.3 µM.
On to `COc1cc(C2CC(=O)c3c(cc4c(c3O)C=CC(C)(CCC=C(C)C)O4)O2)cc(OC)c1O` (configuration not stated), for which, in series [1], the inhibition result was “Active”. Moreover, the half-maximal inhibitory concentration (IC50) in series [2] came to 0.37 µM.
The corresponding values for `CC(C)=CCC/C(C)=C/Cc1c(O)cc2occc(=O)c2c1O` are “Active” and 2.46 µM.
